Structures are written as SMILES.

This is an account of results in ChEMBL document CHEMBL1138683 (J Med Chem, 2004).

In data set [1] the test system is Mus musculus. As to the kind of experiment: Anti convulsant activity administered intra peritoneally to mouse for subcutaneous metrazol test at 0.5 h with dose of 300 mg/kg; 0/1= No of animals protected /No of animals tested. Type of data set: functional.
Data set [2] in a line: Anti convulsant activity administered intra peritoneally to mouse for toxicity at 0.5 hr with dose of 30 mg/kg; 0/4= No of animals exhibiting toxicity /No of animals tested. The class given is organism-based. Further details: dose 30 mg/kg. To be noted: in vivo, ip.
The test system of data set [3] is Mus musculus. Briefly: Anti convulsant activity administered intra peritoneally to mouse at maximal electroshock test at 4 hr after the drug administered with dose of 100 mg/kg; 0/3= No of animals protected /No of animals tested. Type of data set: functional.
The subject of data set [4] is Mus musculus. Briefly: Anti convulsant activity administered intra peritoneally to mouse at maximal electroshock test at 0.5 h after the drug administered with dose of 30 mg/kg; 0/1= No of animals protected /No of animals tested. The class given is functional.
The subject of data set [5] is Mus musculus. Briefly: Anti convulsant activity administered intra peritoneally to mouse at maximal electroshock test at 4 hr after the drug administered with dose of 300 mg/kg; 0/1= No of animals protected /No of animals tested. The class given is functional. For orientation: Protection in the maximal electroshock model is a classic sign of anticonvulsant action.
Data set [6] deals with Rattus norvegicus. As to the kind of experiment: Anticonvulsant activity after oral administration of 50 mg/kg dose after 2 hr in rats; ++ means 50% of animals protected. Type of data set: functional, organism-based. Further details: dose 50 mg/kg. Put shortly:
(§1)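 Oral dosing of rats at a single dose, compound dissolved or suspended in 0.5% methylcellulose. Protection in the MES or scMet test checked 15 min, 30 min, 1 h, 2 h and 4 h after dosing. Scored as 25/50/75/100% of animals protected (+ to ++++), – for none.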

Data set [7] is described as follows: Anti convulsant activity administered intra peritoneally to mouse for toxicity at 4 hr with dose of 30 mg/kg; 0/2= No of animals exhibiting toxicity /No of animals tested. Type of data set: organism-based. Further details: dose 30 mg/kg. To be noted: in vivo, ip.
Data set [8] deals with Mus musculus. As to the kind of experiment: Anti convulsant activity administered intra peritoneally to mouse for subcutaneous metrazol test at 4 hr after the drug administered with dose of 30 mg/kg; 0/1= No of animals protected /No of animals tested. Type of data set: functional. To be noted: route intraperitoneal.
A short description of data set [9]: Anti convulsant activity administered intra peritoneally to mouse for toxicity at 4 hr with dose of 100 mg/kg; 1/4= No of animals exhibiting toxicity /No of animals tested. Further details: dose 100 mg/kg. To be noted: in vivo, ip. The class given is organism-based.
Data set [10] has as its system Rattus norvegicus. As to the kind of experiment: Anticonvulsant activity after oral administration of 50 mg/kg dose after 1 hr in rats; +means25% of animals protected. On the set-up: dose 50 mg/kg. Type of data set: functional, organism-based. The method, boiled down: as §1
Data set [11] deals with Mus musculus. As to the kind of experiment: Anti convulsant activity administered intra peritoneally to mouse for subcutaneous metrazol test at 0.5 hr with dose of 30 mg/kg; 0/1= No of animals protected /No of animals tested. Type of data set: functional.
Data set [12] relates to Mus musculus. As to the kind of experiment: Anti convulsant activity administered intra peritoneally to mouse at maximal electroshock test at 4 hr after the drug administered with dose of 30 mg/kg; 0/1= No of animals protected /No of animals tested. The class given is functional.
Data set [13] is described as follows: Anti convulsant activity administered intra peritoneally to mouse for toxicity at 0.5 hr with dose of 100 mg/kg; 0/8= No of animals exhibiting toxicity /No of animals tested. Type of data set: organism-based. On the set-up: dose 100 mg/kg. To be noted: in vivo, ip.
Data set [14] relates to Rattus norvegicus. Briefly: Anticonvulsant activity after oral administration of 50 mg/kg dose after 30 min in rats; + means 25% of animals protected. Further details: dose 50 mg/kg. Type of data set: functional, organism-based. The method, boiled down: as §1
Data set [15] relates to Rattus norvegicus. As to the kind of experiment: Anticonvulsant activity after oral administration of 50 mg/kg dose after 30 min in rats; +means 25% of animal protected. Type of data set: functional, organism-based. On the set-up: dose 50 mg/kg. Put shortly: (§2)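 Rats dosed orally with compound dissolved or suspended in 0.5% methylcellulose (0.04 mL per 10 g body weight). Anticonvulsant protection (MES or scMet) and toxicity scored at 15 min, 30 min, 1 h, 2 h and 4 h after dosing. Graded in steps of 25% of animals protected or showing toxicity.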

Data set [16] concerns Mus musculus. Briefly: Anti convulsant activity administered intra peritoneally to mouse for subcutaneous metrazol test at 0.5 hr with dose of 100 mg/kg; 0/1= No of animals protected /No of animals tested. The class given is functional.
Data set [17] is described as follows: Anti convulsant activity administered intra peritoneally to mouse for toxicity at 4 hr with dose of 300 mg/kg; 0/2= No of animals exhibiting toxicity /No of animals tested. Type of data set: organism-based. On the set-up: dose 300 mg/kg. To be noted: in vivo, ip.
The nature of data set [18]: Anti convulsant activity administered intra peritoneally to mouse for toxicity at 0.5 hr with dose of 300 mg/kg; 4/4= No of animals exhibiting toxicity /No of animals tested. The class given is organism-based. On the set-up: dose 300 mg/kg. To be noted: in vivo, ip.
Data set [19] has as its system Mus musculus. Briefly: Anti convulsant activity administered intra peritoneally to mouse for subcutaneous metrazol test at 4 hr with dose of 300 mg/kg; 0/1= No of animals protected /No of animals tested. Type of data set: functional.
Data set [20] relates to Mus musculus. As to the kind of experiment: Anti convulsant activity administered intra peritoneally to mouse for subcutaneous metrazol test at 4 hr after the drug administered with dose of 100 mg/kg; 0/1= No of animals protected /No of animals tested. The class given is functional.
The test system of data set [21] is Rattus norvegicus. Briefly: Anticonvulsant activity after oral administration of 50 mg/kg dose after 4 hr in rats; + means 25% of the animal protected. Type of data set: functional, organism-based. On the set-up: dose 50 mg/kg. Put shortly: as §2
Data set [22] deals with Mus musculus. As to the kind of experiment: Anti convulsant activity administered intra peritoneally to mouse at maximal electroshock test at 0.5 hr after the drug administered with dose of 300 mg/kg; 1/1= No of animals protected /No of animals tested. Type of data set: functional.
Data set [23] concerns Mus musculus. Briefly: Anti convulsant activity administered intra peritoneally to mouse at maximal electroshock test at 0.5 hr after the drug administered with dose of 100 mg/kg; 0/3= No of animals protected /No of animals tested. Type of data set: functional.
In data set [24] the test system is Rattus norvegicus. Briefly: Anticonvulsant activity after oral administration of 100 mg/kg dose after 1 hr in rats; + means 25% of the animals protected. The class given is functional, organism-based. On the set-up: dose 100 mg/kg. The method, boiled down: as §1
Data set [25] deals with Mus musculus. Briefly: Anti convulsant activity administered intra peritoneally to mouse at maximal electroshock test at 0.5 h after the drug administered with dose of 300 mg/kg; 0/1= No of animals protected /No of animals tested. The class given is functional.
Data set [26] is described as follows: Anti convulsant activity administered intra peritoneally to mouse for toxicity at 0.5 hr with dose of 300 mg/kg; 2/4= No of animals exhibiting toxicity /No of animals tested. Type of data set: organism-based. Further details: dose 300 mg/kg. To be noted: in vivo, ip.
The nature of data set [27]: Anti convulsant activity administered intra peritoneally to mouse for toxicity at 0.5 hr with dose of 100 mg/kg; 1/8= No of animals exhibiting toxicity /No of animals tested. The class given is organism-based. On the set-up: dose 100 mg/kg. To be noted: in vivo, ip.
Data set [28] in a line: Anti convulsant activity administered intra peritoneally to mouse for toxicity at 4 hr with dose of 300 mg/kg; 1/2= No of animals exhibiting toxicity /No of animals tested. Type of data set: organism-based. On the set-up: dose 300 mg/kg. To be noted: in vivo, ip.
Data set [29] deals with Rattus norvegicus. As to the kind of experiment: Anticonvulsant activity after oral administration of 50 mg/kg dose after 30 min in rats; ++ means 50% of animals protected. The class given is functional, organism-based. On the set-up: dose 50 mg/kg. The method, boiled down: as §2
Data set [30] relates to Rattus norvegicus. Briefly: Anticonvulsant activity after oral administration of 100 mg/kg dose after 30 min in rats; +means 25% of animal protected. Type of data set: functional, organism-based. On the set-up: dose 100 mg/kg. Put shortly:
as §1

The nature of data set [31]: Anti convulsant activity administered intra peritoneally to mouse for toxicity at 4 hr with dose of 100 mg/kg; 0/4= No of animals exhibiting toxicity /No of animals tested. Type of data set: organism-based. On the set-up: dose 100 mg/kg. To be noted: in vivo, ip.
The test system of data set [32] is Rattus norvegicus. Briefly: Anticonvulsant activity after oral administration of 50 mg/kg dose after 15 min in rats; ++ means 50% of the animal protected. The class given is functional, organism-based. Further details: dose 50 mg/kg. The method, boiled down:
as §1

Data set [33] deals with Rattus norvegicus. As to the kind of experiment: Anticonvulsant activity after oral administration of 50 mg/kg dose after 4 hr in rats;+ means 25% of the animals protected. The class given is functional, organism-based. On the set-up: dose 50 mg/kg. The method, boiled down:
as §2

Data set [34] concerns Rattus norvegicus. As to the kind of experiment: Anticonvulsant activity after oral administration of 100 mg/kg dose after 2 hr in rats; + means 25% of the animals protected. The class given is functional, organism-based. On the set-up: dose 100 mg/kg. The method, boiled down:
as §1

In data set [35] the test system is Rattus norvegicus. As to the kind of experiment: Anticonvulsant activity after oral administration of 100 mg/kg dose after 15 min in rats;+means 25% of the animals protected. The class given is functional, organism-based. Further details: dose 100 mg/kg. Put shortly: as §1
Data set [36] concerns Rattus norvegicus. As to the kind of experiment: Anticonvulsant activity after oral administration of 50 mg/kg dose after 30 min in rats; + means 25% of the animal protected. Type of data set: functional, organism-based. Further details: dose 50 mg/kg. The method, boiled down: as §1
The subject of data set [37] is Rattus norvegicus. As to the kind of experiment: Anticonvulsant activity after oral administration of 50 mg/kg dose after 2 hr in rats; ++ means 50% of the animal is protected. Type of data set: functional, organism-based. On the set-up: dose 50 mg/kg. The method, boiled down: as §1
In data set [38] the test system is Mus musculus. As to the kind of experiment: Anti convulsant activity administered intra peritoneally to mouse at maximal electroshock test at 4 hr after the drug administered with dose of 300 mg/kg; 1/1= No of animals protected /No of animals tested. Type of data set: functional.

`CC1(C)C(C(=O)NC2CC2)C1(C)C`: the Activity is on record as 0 in [1]; 0 in data set [3]; 0 in [4]; 0 in data set [5]; 25% of animal protected in [6]; 0 in [8]. In addition, the Activity in data set [10] was 25% of animal protected; in data set [11] it was 0; in [12] it was 0; in data set [14], 25% of animal protected; in data set [15], 25% of animal protected; in [16] it was 0. The Activity is on record as 0 in [19]; 0 in data set [20]; 25% of animal protected in data set [21]; 1 in [22]; 0 in [23]. Moreover, the Toxicity is listed as 0 in [2]; 0 in data set [7]; 1 in data set [9]; 0 in data set [13]; 0 in [17]; 4 in data set [18].

With `CN(CCO)C(=O)C1C(C)(C)C1(C)C`, the Activity in data set [1] is 0; in [3], 0; in data set [24], 25% of the animals protected; in data set [25] it was 0; in data set [4], 0; in [5] it was 0. Further, the Activity in [8], in [11], in data set [12], in [16], in [19] and in data set [20] was 0 each time. The compound also showed an Activity in data set [23] of 0. Besides, the Toxicity in data set [2] was determined as 0; in data set [7] it was 0; in [9], 1; in data set [26], 2; in [27] it was 1; in data set [17], 0.

`CN(C)C(=O)C1C(C)(C)C1(C)C`: the Activity in data set [1], in [3], in data set [4], in [5], in data set [8] and in data set [11] was 0 in each case. Moreover, the Activity was 0 in data set [12]; 25% of animal protected in data set [29]; 0 in [16]; 25% of animal protected in [30]; 0 in [19]; 0 in data set [20]. Moreover, the Activity was found to be 1 in data set [22] and 0 in data set [23]. The Toxicity is 0 in data set [2]; 0 in data set [7]; 1 in [28]; 0 in [13]; 4 in data set [18]; 0 in data set [31].

Take `CNC(=O)NC(=O)C1C(C)(C)C1(C)C`: the Activity is 0 in data set [1]; 25% of the animal protected in [32]; 0 in data set [3]; 25% of the animal protected in data set [24]; 0 in data set [4]; 25% of the animal protected in data set [33]. Moreover, the Activity is listed as 25% of the animal protected in [34]; 0 in data set [8]; 0 in data set [11]; 0 in data set [12]; 0 in data set [16]; 25% of the animal protected in data set [36]. Moreover, the Activity in [37] is listed as 25% of the animal protected; in data set [19], 0; in data set [20], 0; in data set [38], 1; in data set [22] it was 1; in [23], 0. Also, the Toxicity is 0 in [2]; 0 in data set [7]; 1 in data set [27]; 0 in [17]; 4 in [18]; 0 in data set [31]. Further, the “Anticonvulsant Activity” value in data set [35] is on record as 25% of the animals protected.
